Test results published in ChEMBL document CHEMBL2407028, “Discovery of novel oxazolidinedione derivatives as potent and selective mineralocorticoid receptor antagonists” (Bioorg Med Chem Lett, 2013).

Assays:
Rattus norvegicus [1] = assay: Dose normalized AUC in rat at 1 mg/kg, iv; type: ADME, organism-based; set-up: dose 1 mg/kg, route intravenous; settings: in vivo
In short: (§1)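 Rats dosed at 1 mg/kg iv (n = 2) or 1 mg/kg po (n = 3), formulated at 1 mg/mL in PEG 200:water (70:30). Blood concentrations measured by LC/MS/MS after protein precipitation with acetonitrile.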

[2] = Half life in rat at 1 mg/kg, iv and 1 mg/lg, po; type: ADME, organism-based; set-up: dose 1 mg/kg, route oral; settings: in vivo; in short: as §1
Rattus norvegicus [3] = assay: Volume of distribution at steady state in rat at 1 mg/kg, iv and 1 mg/lg, po; type: ADME, organism-based; set-up: dose 1 mg/kg, route oral; settings: in vivo; in short: as §1
Rattus norvegicus [4] = assay: Dose normalized AUC in rat at 1 mg/kg, po; type: ADME, organism-based; set-up: dose 1 mg/kg, route oral; settings: in vivo; in short: as §1
Estrogen receptor = target: T1, Estrogen receptor (Homo sapiens, UniProt P03372); assay: Antagonist activity at estrogen receptor alpha (unknown origin) by NH Pro assay
T1 sequence (P03372 whole entry): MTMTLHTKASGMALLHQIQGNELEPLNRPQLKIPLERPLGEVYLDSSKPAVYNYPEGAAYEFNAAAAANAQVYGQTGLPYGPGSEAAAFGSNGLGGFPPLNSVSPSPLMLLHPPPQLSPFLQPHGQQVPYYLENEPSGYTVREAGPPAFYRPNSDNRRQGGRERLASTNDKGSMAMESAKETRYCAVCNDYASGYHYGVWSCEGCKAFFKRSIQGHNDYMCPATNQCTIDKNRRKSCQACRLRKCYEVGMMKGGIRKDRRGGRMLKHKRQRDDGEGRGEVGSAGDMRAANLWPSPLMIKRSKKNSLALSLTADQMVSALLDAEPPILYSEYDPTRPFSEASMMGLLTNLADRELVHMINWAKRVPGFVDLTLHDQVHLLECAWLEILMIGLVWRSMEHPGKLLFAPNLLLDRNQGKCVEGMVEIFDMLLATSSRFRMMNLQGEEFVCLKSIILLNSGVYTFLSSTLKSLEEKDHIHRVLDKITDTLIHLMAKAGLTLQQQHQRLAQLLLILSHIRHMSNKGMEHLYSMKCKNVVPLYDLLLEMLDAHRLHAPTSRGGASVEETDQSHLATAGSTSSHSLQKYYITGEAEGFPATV

Androgen receptor [5] = target: T2, Androgen receptor (Homo sapiens, UniProt P10275); assay: Antagonist activity at androgen receptor (unknown origin) by NH Pro assay
T2 sequence (P10275 whole entry): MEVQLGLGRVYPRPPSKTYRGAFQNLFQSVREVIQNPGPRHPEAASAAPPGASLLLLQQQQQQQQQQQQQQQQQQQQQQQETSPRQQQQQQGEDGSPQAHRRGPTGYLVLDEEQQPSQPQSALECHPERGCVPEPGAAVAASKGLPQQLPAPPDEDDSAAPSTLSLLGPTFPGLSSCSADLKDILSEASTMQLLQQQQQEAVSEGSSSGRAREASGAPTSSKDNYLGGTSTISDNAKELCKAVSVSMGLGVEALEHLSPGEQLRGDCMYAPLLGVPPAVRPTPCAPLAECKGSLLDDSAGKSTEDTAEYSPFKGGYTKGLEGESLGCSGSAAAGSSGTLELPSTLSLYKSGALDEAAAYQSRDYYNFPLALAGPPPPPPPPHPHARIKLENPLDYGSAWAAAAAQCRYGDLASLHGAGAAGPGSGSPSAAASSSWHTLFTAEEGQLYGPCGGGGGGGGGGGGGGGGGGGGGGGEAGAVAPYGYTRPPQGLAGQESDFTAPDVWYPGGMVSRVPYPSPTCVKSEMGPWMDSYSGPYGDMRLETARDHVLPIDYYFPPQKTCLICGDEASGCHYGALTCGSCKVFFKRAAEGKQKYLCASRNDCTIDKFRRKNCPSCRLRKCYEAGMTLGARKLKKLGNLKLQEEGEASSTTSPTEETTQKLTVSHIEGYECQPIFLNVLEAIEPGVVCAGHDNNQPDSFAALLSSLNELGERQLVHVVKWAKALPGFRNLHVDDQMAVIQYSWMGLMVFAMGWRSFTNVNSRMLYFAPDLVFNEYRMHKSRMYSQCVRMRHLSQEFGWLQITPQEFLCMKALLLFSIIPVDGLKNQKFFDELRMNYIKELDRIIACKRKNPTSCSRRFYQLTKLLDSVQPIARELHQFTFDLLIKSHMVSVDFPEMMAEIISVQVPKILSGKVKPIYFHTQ

Glucocorticoid receptor = target: T3, Glucocorticoid receptor (Homo sapiens, UniProt P04150); assay: Agonist activity at glucocorticoid receptor (unknown origin) by NH Pro assay
T3 sequence (P04150 whole entry): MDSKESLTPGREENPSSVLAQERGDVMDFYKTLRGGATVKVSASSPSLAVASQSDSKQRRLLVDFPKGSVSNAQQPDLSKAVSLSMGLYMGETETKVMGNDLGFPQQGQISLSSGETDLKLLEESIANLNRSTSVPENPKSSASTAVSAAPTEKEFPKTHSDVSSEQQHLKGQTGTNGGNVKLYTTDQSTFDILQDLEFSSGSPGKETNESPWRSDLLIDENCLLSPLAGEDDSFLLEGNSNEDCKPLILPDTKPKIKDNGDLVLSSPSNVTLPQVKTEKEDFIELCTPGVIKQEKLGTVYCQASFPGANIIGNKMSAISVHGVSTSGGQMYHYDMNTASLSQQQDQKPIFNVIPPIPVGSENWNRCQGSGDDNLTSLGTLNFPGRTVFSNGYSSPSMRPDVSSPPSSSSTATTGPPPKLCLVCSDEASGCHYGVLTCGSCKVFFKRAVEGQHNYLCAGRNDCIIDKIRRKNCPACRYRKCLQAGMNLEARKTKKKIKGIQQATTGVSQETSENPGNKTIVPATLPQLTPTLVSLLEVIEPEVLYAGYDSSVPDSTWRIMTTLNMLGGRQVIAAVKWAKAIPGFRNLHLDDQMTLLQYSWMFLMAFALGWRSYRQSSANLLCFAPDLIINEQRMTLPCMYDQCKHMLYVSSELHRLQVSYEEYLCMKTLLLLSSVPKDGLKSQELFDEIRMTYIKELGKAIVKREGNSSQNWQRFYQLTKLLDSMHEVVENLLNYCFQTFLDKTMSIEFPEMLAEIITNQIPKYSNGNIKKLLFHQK

Androgen receptor [6] = target: T2, Androgen receptor; assay: Agonist activity at androgen receptor (unknown origin) by NH Pro assay
Estrogen receptor beta [7] = target: T4, Estrogen receptor beta (Homo sapiens, UniProt Q92731); assay: Agonist activity at estrogen receptor beta (unknown origin) by NH Pro assay
Estrogen receptor beta [8] = target: T4, Estrogen receptor beta; assay: Antagonist activity at estrogen receptor beta (unknown origin) by NH Pro assay
[9] = Cmax in rat at 1 mg/kg, iv and 1 mg/lg, po; type: ADME, organism-based; set-up: dose 1 mg/kg, route oral; settings: in vivo; in short: as §1

T4 sequence (Q92731 whole entry): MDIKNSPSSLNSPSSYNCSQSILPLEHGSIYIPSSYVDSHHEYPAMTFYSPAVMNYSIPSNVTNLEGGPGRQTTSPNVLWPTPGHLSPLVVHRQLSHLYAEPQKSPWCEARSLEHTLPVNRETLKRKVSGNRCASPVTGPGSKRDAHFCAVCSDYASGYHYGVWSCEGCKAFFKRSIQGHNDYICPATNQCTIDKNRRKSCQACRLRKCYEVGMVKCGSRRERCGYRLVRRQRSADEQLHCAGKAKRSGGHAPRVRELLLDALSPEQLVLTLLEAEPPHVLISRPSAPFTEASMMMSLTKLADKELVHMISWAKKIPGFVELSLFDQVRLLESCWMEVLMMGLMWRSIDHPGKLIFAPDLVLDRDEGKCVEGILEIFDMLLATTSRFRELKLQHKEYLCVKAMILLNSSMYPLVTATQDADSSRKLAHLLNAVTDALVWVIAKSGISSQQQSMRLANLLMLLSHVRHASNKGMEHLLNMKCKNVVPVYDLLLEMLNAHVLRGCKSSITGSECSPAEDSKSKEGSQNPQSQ

Compound | AUC/dose (Rattus norvegicus [1]) [µM·kg·h/mg] | half-life [2] [h] | Vdss (Rattus norvegicus [3]) [L/kg] | AUC/dose (Rattus norvegicus [4]) [µM·kg·h/mg] | IC50 (Estrogen receptor) [µM] | IC50 (Androgen receptor [5]) [µM] | EC50 (Glucocorticoid receptor) [µM] | EC50 (Androgen receptor [6]) [µM] | EC50 (Estrogen receptor beta [7]) [µM] | IC50 (Estrogen receptor beta [8]) [µM] | Cmax [9] [nM]
COc1cc(CNC(=O)[C@@]2(Cc3ccccc3)OC(=O)N([C@@H]3CCc4ccccc43)C2=O)cc(OC)c1 | 0.89 | 2.5 | 4.7 | 0.24 | 17 | 12 | > 20 | > 20 | > 20 | 15 | 98
C[C@H](c1ccc(F)cc1)N1C(=O)O[C@](Cc2ccc(F)cc2)(C(=O)NCc2ccc(Cl)c(Cl)c2)C1=O | 0.46 | 2.3 | 7.9 | 0.24 | 7.3 | > 20 | > 20 | > 20 | > 20 | 15 | 120
